According to ChEMBL document CHEMBL3627695, “1-Benzyl-2-methyl-3-indolylmethylene barbituric acid derivatives: Anti-cancer agents that target nucleophosmin 1 (NPM1)” (Bioorg Med Chem, 2015):

Legend:
CCRF-CEM = test: Anticancer activity against human CCRF-CEM cells after 48 hrs by sulforhodamine B assay; assay type: functional
Summary of the method: (§1)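 NCI-60 human tumour cell line panel. Compounds dissolved in DMSO/H2O and tested at five 10-fold dilutions (10⁻⁴ M to 10⁻⁸ M) for 48 hr. GI50 is the molar concentration giving 50% reduction in net cell growth relative to cell numbers on day 0.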

HL-60(TB) = test: Anticancer activity against human HL-60(TB) cells after 48 hrs by sulforhodamine B assay; assay type: functional; conditions: HL-60, 48 h; summary of the method: as §1
K562 = test: Anticancer activity against human K562 cells after 48 hrs by sulforhodamine B assay; assay type: functional; conditions: K562, 48 h; summary of the method: as §1
[1] = Anticancer activity against human MOLT4 cells after 48 hrs by sulforhodamine B assay; assay type: functional; conditions: MOLT-4, 48 h; summary of the method: as §1
[2] = Anticancer activity against human RPMI8226 cells after 48 hrs by sulforhodamine B assay; assay type: functional; conditions: RPMI-8226, 48 h; summary of the method: as §1
SR = test: Anticancer activity against human SR cells after 48 hrs by sulforhodamine B assay; assay type: functional
Summary of the method: (§2)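 NCI-60 panel protocol. Compounds were dissolved in DMSO/H2O and tested at five 10-fold concentrations (10⁻⁴ to 10⁻⁸ M) with 48 hr incubation. GI50 is the molar concentration giving a 50% reduction in net cell growth relative to cell numbers on day 0.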

A549 = test: Anticancer activity against human A549/ATCC cells after 48 hrs by sulforhodamine B assay; assay type: functional; conditions: A549, 48 h; summary of the method: as §1
HOP-62 = test: Anticancer activity against human HOP62 cells after 48 hrs by sulforhodamine B assay; assay type: functional; conditions: HOP-62, 48 h; summary of the method: as §1
[3] = Anticancer activity against human HOP92 cells after 48 hrs by sulforhodamine B assay; assay type: functional; conditions: HOP-92, 48 h; summary of the method: as §1
NCI-H226 = test: Anticancer activity against human NCI-H226 cells after 48 hrs by sulforhodamine B assay; assay type: functional; conditions: NCI-H226, 48 h; summary of the method: as §1
NCI-H322M = test: Anticancer activity against human NCI-H322M cells after 48 hrs by sulforhodamine B assay; assay type: functional; summary of the method: as §1
NCI-H460 = test: Anticancer activity against human NCI-H460 cells after 48 hrs by sulforhodamine B assay; assay type: functional; conditions: NCI-H460, 48 h; summary of the method: as §1
NCI-H522 = test: Anticancer activity against human NCI-H522 cells after 48 hrs by sulforhodamine B assay; assay type: functional; conditions: NCI-H522, 48 h; summary of the method: as §1
[4] = Anticancer activity against human COLO205 cells after 48 hrs by sulforhodamine B assay; assay type: functional; conditions: COLO 205, 48 h; summary of the method: as §1
[5] = Anticancer activity against human HCC2998 cells after 48 hrs by sulforhodamine B assay; assay type: functional; conditions: HCC 2998, 48 h; summary of the method: as §1
HCT-116 = test: Anticancer activity against human HCT116 cells after 48 hrs by sulforhodamine B assay; assay type: functional; conditions: HCT-116, 48 h; summary of the method: as §1
HCT-15 = test: Anticancer activity against human HCT15 cells after 48 hrs by sulforhodamine B assay; assay type: functional; conditions: HCT-15, 48 h; summary of the method: as §1
HT-29 = test: Anticancer activity against human HT-29 cells after 48 hrs by sulforhodamine B assay; assay type: functional; conditions: HT-29, 48 h; summary of the method: as §1
KM12 = test: Anticancer activity against human KM12 cells after 48 hrs by sulforhodamine B assay; assay type: functional; conditions: KM12, 48 h; summary of the method: as §1
SW-620 = test: Anticancer activity against human SW620 cells after 48 hrs by sulforhodamine B assay; assay type: functional; conditions: SW-620, 48 h; summary of the method: as §2
SF-268 = test: Anticancer activity against human SF268 cells after 48 hrs by sulforhodamine B assay; assay type: functional; conditions: SF-268, 48 h; summary of the method: as §1
[6] = Anticancer activity against human SF295 cells after 48 hrs by sulforhodamine B assay; assay type: functional; conditions: SF-295, 48 h; summary of the method: as §1
[7] = Anticancer activity against human SF539 cells after 48 hrs by sulforhodamine B assay; assay type: functional; conditions: SF-539, 48 h; summary of the method: as §1
SNB-19 = test: Anticancer activity against human SNB19 cells after 48 hrs by sulforhodamine B assay; assay type: functional; conditions: SNB-19, 48 h; summary of the method: as §1
SNB-75 = test: Anticancer activity against human SNB75 cells after 48 hrs by sulforhodamine B assay; assay type: functional; conditions: SNB-75, 48 h; summary of the method: as §1
U-251 = test: Anticancer activity against human U251 cells after 48 hrs by sulforhodamine B assay; assay type: functional; conditions: U-251, 48 h; summary of the method: as §2
[8] = Anticancer activity against human LOXIMVI cells after 48 hrs by sulforhodamine B assay; assay type: functional; conditions: LOX IMVI; summary of the method: as §1
Malme-3M = test: Anticancer activity against human MALME-3M cells after 48 hrs by sulforhodamine B assay; assay type: functional; summary of the method: as §1
M14 = test: Anticancer activity against human M14 cells after 48 hrs by sulforhodamine B assay; assay type: functional; conditions: M14, 48 h; summary of the method: as §1
MDA-MB-435 = test: Anticancer activity against human MDA-MB-435 cells after 48 hrs by sulforhodamine B assay; assay type: functional; conditions: MDA-MB-435, 48 h; summary of the method: as §1
SK-MEL-2 = test: Anticancer activity against human SK-MEL-2 cells after 48 hrs by sulforhodamine B assay; assay type: functional; conditions: SK-MEL-2, 48 h; summary of the method: as §1
SK-MEL-28 = test: Anticancer activity against human SK-MEL-28 cells after 48 hrs by sulforhodamine B assay; assay type: functional; conditions: SK-MEL-28, 48 h; summary of the method: as §1
SK-MEL-5 = test: Anticancer activity against human SK-MEL-5 cells after 48 hrs by sulforhodamine B assay; assay type: functional; conditions: SK-MEL-5, 48 h; summary of the method: as §1
UACC-257 = test: Anticancer activity against human UACC257 cells after 48 hrs by sulforhodamine B assay; assay type: functional; conditions: UACC-257, 48 h; summary of the method: as §2
IGROV-1 = test: Anticancer activity against human IGROV1 cells after 48 hrs by sulforhodamine B assay; assay type: functional; conditions: IGROV-1, 48 h; summary of the method: as §1
OVCAR-3 = test: Anticancer activity against human OVCAR3 cells after 48 hrs by sulforhodamine B assay; assay type: functional; conditions: OVCAR-3, 48 h; summary of the method: as §1
OVCAR-4 = test: Anticancer activity against human OVCAR4 cells after 48 hrs by sulforhodamine B assay; assay type: functional; conditions: OVCAR-4, 48 h; summary of the method: as §1
OVCAR-5 = test: Anticancer activity against human OVCAR5 cells after 48 hrs by sulforhodamine B assay; assay type: functional; conditions: OVCAR-5, 48 h; summary of the method: as §1
OVCAR-8 = test: Anticancer activity against human OVCAR8 cells after 48 hrs by sulforhodamine B assay; assay type: functional; conditions: OVCAR-8, 48 h; summary of the method: as §1
[9] = Anticancer activity against human NCI-ADR-RES cells after 48 hrs by sulforhodamine B assay; assay type: functional; summary of the method: as §1
SK-OV-3 = test: Anticancer activity against human SKOV3 cells after 48 hrs by sulforhodamine B assay; assay type: functional; conditions: SK-OV-3, 48 h; summary of the method: as §1
786-0 = test: Anticancer activity against human 786-0 cells after 48 hrs by sulforhodamine B assay; assay type: functional; conditions: 786-0, 48 h; summary of the method: as §1
A498 = test: Anticancer activity against human A498 cells after 48 hrs by sulforhodamine B assay; assay type: functional; conditions: A498, 48 h; summary of the method: as §1
ACHN = test: Anticancer activity against human ACHN cells after 48 hrs by sulforhodamine B assay; assay type: functional; summary of the method: as §1
CAKI-1 = test: Anticancer activity against human Caki1 cells after 48 hrs by sulforhodamine B assay; assay type: functional; conditions: CAKI-1, 48 h; summary of the method: as §1
[10] = Anticancer activity against human RXF393 cells after 48 hrs by sulforhodamine B assay; assay type: functional; conditions: RXF 393, 48 h; summary of the method: as §1
SN12C = test: Anticancer activity against human SN12C cells after 48 hrs by sulforhodamine B assay; assay type: functional; summary of the method: as §1
TK-10 = test: Anticancer activity against human TK10 cells after 48 hrs by sulforhodamine B assay; assay type: functional; conditions: TK-10, 48 h; summary of the method: as §2
UO-31 = test: Anticancer activity against human UO31 cells after 48 hrs by sulforhodamine B assay; assay type: functional; conditions: UO-31, 48 h; summary of the method: as §2
DU-145 = test: Anticancer activity against human DU145 cells after 48 hrs by sulforhodamine B assay; assay type: functional; conditions: DU-145, 48 h; summary of the method: as §1
MCF7 = test: Anticancer activity against human MCF7 cells after 48 hrs by sulforhodamine B assay; assay type: functional; conditions: MCF7, 48 h; summary of the method: as §1
MDA-MB-231 = test: Anticancer activity against human MDA-MB-231 cells after 48 hrs by sulforhodamine B assay; assay type: functional; conditions: MDA-MB-231, 48 h; summary of the method: as §1
[11] = Anticancer activity against human Hs 578T cells after 48 hrs by sulforhodamine B assay; assay type: functional; summary of the method: as §1
BT-549 = test: Anticancer activity against human BT549 cells after 48 hrs by sulforhodamine B assay; assay type: functional; conditions: BT-549, 48 h; summary of the method: as §1
T47D = test: Anticancer activity against human T47D cells after 48 hrs by sulforhodamine B assay; assay type: functional; summary of the method: as §2
MDA-MB-468 = test: Anticancer activity against human MDA-MB-468 cells after 48 hrs by sulforhodamine B assay; assay type: functional; conditions: MDA-MB-468, 48 h; summary of the method: as §1
[12] = (§3) Anticancer activity against human OCI-AML3 cells expressing mutant NPM1 assessed as apoptosis for 48 hrs by annexin-V and TO-PRO3 staining based flow cytometry; assay type: functional, cell-based; conditions: OCI-AML-3, 48 h
Summary of the method: (§4)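 OCI-AML3 cells (NPM1c+) in logarithmic growth, passaged 2–3 times weekly. Cells were exposed to the indicated compound concentrations for 48 hr, then stained with annexin V and TO-PRO 3. Percent apoptotic cells was read by flow cytometry. AP50 is the concentration at which 50% of cells undergo apoptosis.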

OCI-AML-3 = test: as §3; assay type: functional, cell-based; summary of the method: as §4

## COC(=O)c1ccc(Cn2c(C)c(C=C3C(=O)NC(=S)NC3=O)c3ccccc32)cc1
CCRF-CEM
  GI50: 0.34 µM
HL-60(TB)
  GI50: 0.22 µM
K562
  GI50: 0.27 µM
[1]
  GI50: 0.35 µM
[2]
  GI50: 0.31 µM
SR
  GI50: 0.32 µM
A549
  GI50: 1.36 µM
HOP-62
  GI50: 0.39 µM
[3]
  GI50: 0.25 µM
NCI-H226
  GI50: 0.41 µM
NCI-H322M
  GI50: 0.53 µM
NCI-H460
  GI50: 0.33 µM
NCI-H522
  GI50: 0.25 µM
[4]
  GI50: 0.2 µM
[5]
  GI50: 0.4 µM
HCT-116
  GI50: 0.26 µM
HCT-15
  GI50: 0.33 µM
HT-29
  GI50: 0.31 µM
KM12
  GI50: 0.31 µM
SW-620
  GI50: 0.4 µM
SF-268
  GI50: 0.42 µM
[6]
  GI50: 0.35 µM
[7]
  GI50: 0.22 µM
SNB-19
  GI50: 1.05 µM
SNB-75
  GI50: 0.46 µM
U-251
  GI50: 0.32 µM
[8]
  GI50: 0.32 µM
Malme-3M
  GI50: 1.48 µM
M14
  GI50: 0.33 µM
MDA-MB-435
  GI50: 0.22 µM
SK-MEL-2
  GI50: 1.12 µM
SK-MEL-28
  GI50: 1.05 µM
SK-MEL-5
  GI50: 1.13 µM
UACC-257
  GI50: 0.8 µM
IGROV-1
  GI50: 0.51 µM
OVCAR-3
  GI50: 0.3 µM
OVCAR-4
  GI50: 0.46 µM
OVCAR-5
  GI50: 0.42 µM
OVCAR-8
  GI50: 0.32 µM
[9]
  GI50: 0.35 µM
SK-OV-3
  GI50: 0.45 µM
786-0
  GI50: 0.32 µM
A498
  GI50: 0.19 µM
ACHN
  GI50: 0.51 µM
CAKI-1
  GI50: 0.5 µM
[10]
  GI50: 0.3 µM
SN12C
  GI50: 0.41 µM
TK-10
  GI50: 0.31 µM
UO-31
  GI50: 0.41 µM
DU-145
  GI50: 0.34 µM
MCF7
  GI50: 0.4 µM
MDA-MB-231
  GI50: 0.38 µM
[11]
  GI50: 0.22 µM
BT-549
  GI50: 0.31 µM
T47D
  GI50: 1.86 µM
MDA-MB-468
  GI50: 0.34 µM
[12]
  AC50: 1.75 µM
OCI-AML-3
  Activity: Dose-dependent effect
